In ChEMBL document CHEMBL3865799, “Synthesis of a series of novel dihydroartemisinin monomers and dimers containing chalcone as a linker and their anticancer activity” (Eur J Med Chem, 2016):
The source made the active and inactive calls. No cut-off for these calls is given here.

Experiments:
[1] = Cytotoxicity against human MIAPaCa2 cells assessed as cell growth inhibition at 50 uM after 48 hrs by MTT assay; format: functional; details: MIA PaCa-2, 48 h, read-out: GI
Procedure, shortened: (§1)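 Adherent lines at 70–75% confluence, grown at 37 °C in 5% CO2 with 10% FCS. Exposed 48 h to compound in DMSO (vehicle <0.2% v/v). MTT dye added 3 h before termination; formazan dissolved in DMSO, OD 570 nm with 620 nm reference. Growth inhibition expressed as % of untreated; IC50 taken from the dose series.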

[2] = Cytotoxicity against human LS180 cells assessed as cell growth inhibition after 48 hrs by MTT assay; format: functional, cell-based; details: LS180, 48 h; procedure, shortened: as §1
[3] = Cytotoxicity against human HL60 cells assessed as cell growth inhibition at 10 uM after 48 hrs by MTT assay; format: functional; details: HL-60, 48 h, read-out: GI
Procedure, shortened: (§2)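 HL-60 suspension cells, 1.5 × 10^4 per well, grown at 37 °C in 5% CO2 with 10% FCS. Treated 48 h with compound in DMSO (vehicle <0.2% v/v). MTT added 3 h before the end. Formazan dissolved in DMSO and read at 570 nm (reference 620 nm). % growth inhibition computed against untreated cells; IC50 taken from the concentration series.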

[4] = Cell cycle arrest in human HL60 cells assessed as accumulation at subG0 phase at 0.2 uM after 24 hrs by propidium iodide-DNA fluorescence based FACS analysis (reference value: 5 %); format: functional; details: HL-60
Procedure, shortened: (§3)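 HL-60 cells seeded at 0.5 × 10^6 cells/ml, exposed 24 h to compound (DMSO vehicle, <0.2% v/v). Pelleted at 400×g, PBS-washed, fixed in 70% ethanol at 4 °C overnight. RNase A treatment at 37 °C for 1.30 h, then propidium iodide staining for 20 min. Flow cytometry on 10,000 events, FL2-A vs FL2-W; subG0 (apoptotic) and phase populations gated.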

[5] = Cell cycle arrest in human HL60 cells assessed as accumulation at S phase at 0.2 uM after 24 hrs by propidium iodide-DNA fluorescence based FACS analysis (reference value: 53 %); format: functional; details: HL-60; procedure, shortened: as §3
[6] = Cytotoxicity against human PC3 cells assessed as cell growth inhibition at 30 uM after 48 hrs by MTT assay; format: functional; details: PC-3, 48 h, read-out: GI; procedure, shortened: as §1
[7] = Cell cycle arrest in human HL60 cells assessed as accumulation at G1 phase at 0.2 uM after 24 hrs by propidium iodide-DNA fluorescence based FACS analysis (reference value: 46 %); format: functional; details: HL-60; procedure, shortened: as §3
[8] = Cytotoxicity against human LS180 cells assessed as cell growth inhibition at 30 uM after 48 hrs by MTT assay; format: functional; details: LS180, 48 h, read-out: GI; procedure, shortened: as §1
[9] = system: HL-60; assay: Induction of apoptosis in human HL60 cells assessed as loss of mitochondrial membrane potential at 1 uM after 24 hrs by Rh123 dye-based FACS analysis (reference value: 5%); format: functional
[10] = Cytotoxicity against human HepG2 cells assessed as cell growth inhibition at 30 uM after 48 hrs by MTT assay; format: functional; details: HepG2, 48 h, read-out: GI; procedure, shortened: as §1
[11] = Cytotoxicity against human HL60 cells assessed as cell growth inhibition at 30 uM after 48 hrs by MTT assay; format: functional; details: HL-60, 48 h, read-out: GI; procedure, shortened: as §2
[12] = Cell cycle arrest in human HL60 cells assessed as accumulation at G1 phase at 0.5 uM after 24 hrs by propidium iodide-DNA fluorescence based FACS analysis (reference value: 46 %); format: functional; details: HL-60; procedure, shortened: as §3
[13] = Cytotoxicity against human HL60 cells assessed as cell growth inhibition at 50 uM after 48 hrs by MTT assay; format: functional; details: HL-60, 48 h, read-out: GI; procedure, shortened: as §2
[14] = Cell cycle arrest in human HL60 cells assessed as accumulation at subG0 phase at 5 uM after 24 hrs by propidium iodide-DNA fluorescence based FACS analysis (reference value: 5 %); details: HL-60
[15] = Cytotoxicity against human LS180 cells assessed as cell growth inhibition at 0.5 uM after 48 hrs by MTT assay; format: functional; details: LS180, 48 h, read-out: GI; procedure, shortened: as §1
[16] = Cytotoxicity against human HepG2 cells assessed as cell growth inhibition at 10 uM after 48 hrs by MTT assay; format: functional; details: HepG2, 48 h, read-out: GI; procedure, shortened: as §1
[17] = Cytotoxicity against human MIAPaCa2 cells assessed as cell growth inhibition at 10 uM after 48 hrs by MTT assay; format: functional; details: MIA PaCa-2, 48 h, read-out: GI; procedure, shortened: as §1
[18] = Cell cycle arrest in human HL60 cells assessed as accumulation at subG0 phase after 24 hrs by propidium iodide-DNA fluorescence based FACS analysis; format: functional; details: HL-60; procedure, shortened: as §3
[19] = system: HL-60; assay: Induction of apoptosis in human HL60 cells assessed as induction of apoptotic bodies at 0.5 uM after 24 hrs by hoechst 33258 staining-based microscopic analysis; format: functional, cell-based
Procedure, shortened: (§4)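 HL-60 cells at 0.5 × 10^6/ml were treated for 24 h with […] compound in DMSO vehicle (<0.2%). Cells were fixed in cold acetic acid:methanol (1:3) for 1 h on ice, spread on slides and air-dried overnight. Slides were stained with Hoechst 33258 for 30 min, mounted in glycerol:PBS and viewed by fluorescence microscopy at 20×. Morphology was checked by phase contrast. One of three experiments shown.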

[20] = Cytotoxicity against human PC3 cells assessed as cell growth inhibition at 1 uM after 48 hrs by MTT assay; format: functional; details: PC-3, 48 h, read-out: GI; procedure, shortened: as §1
[21] = Cytotoxicity against human MIAPaCa2 cells assessed as cell growth inhibition at 0.5 uM after 48 hrs by MTT assay; format: functional; details: MIA PaCa-2, 48 h, read-out: GI; procedure, shortened: as §1
[22] = Cytotoxicity against human LS180 cells assessed as cell growth inhibition at 1 uM after 48 hrs by MTT assay; format: functional; details: LS180, 48 h, read-out: GI; procedure, shortened: as §1
[23] = system: HL-60; assay: Induction of apoptosis in human HL60 cells assessed as blebs formation after 24 hrs phase contrast microscopic analysis; format: functional, cell-based
Procedure, shortened: (§5)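 HL-60 cells at 0.5 × 10^6 cells/ml treated 24 h with compound at 0.2, 0.5, 1 or 5 (DMSO vehicle). Treated and control cells photographed under a phase contrast microscope at 20× and scored for morphology.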

[24] = Lipophilicity, log P of the compound; format: physicochemical; details: octanol/water
[25] = Cytotoxicity against human HepG2 cells assessed as cell growth inhibition at 0.5 uM after 48 hrs by MTT assay; format: functional; details: HepG2, 48 h, read-out: GI; procedure, shortened: as §1
[26] = Cytotoxicity against human HepG2 cells assessed as cell growth inhibition at 1 uM after 48 hrs by MTT assay; format: functional; details: HepG2, 48 h, read-out: GI; procedure, shortened: as §1
[27] = system: HL-60; assay: Induction of apoptosis in human HL60 cells assessed as morphological alterations after 24 hrs by hoechst 33258 staining-based microscopic analysis; format: functional, cell-based; procedure, shortened: as §4
[28] = Cytotoxicity against human LS180 cells assessed as cell growth inhibition at 10 uM after 48 hrs by MTT assay; format: functional; details: LS180, 48 h, read-out: GI; procedure, shortened: as §1
[29] = Cytotoxicity against human PC3 cells assessed as cell growth inhibition at 0.5 uM after 48 hrs by MTT assay; format: functional; details: PC-3, 48 h, read-out: GI; procedure, shortened: as §1
[30] = system: HL-60; assay: Induction of apoptosis in human HL60 cells assessed as cell shrinkage after 24 hrs phase contrast microscopic analysis; format: functional, cell-based; procedure, shortened: as §5
[31] = Lipophilicity, log P of the compound at pH 7; format: physicochemical; details: buffer
[32] = system: HL-60; assay: Induction of apoptosis in human HL60 cells assessed as condensation of nuclei after 24 hrs by hoechst 33258 staining-based microscopic analysis; format: functional, cell-based; procedure, shortened: as §4
[33] = Cytotoxicity against human PC3 cells assessed as cell growth inhibition at 10 uM after 48 hrs by MTT assay; format: functional; details: PC-3, 48 h, read-out: GI; procedure, shortened: as §1
[34] = Aqueous solubility of the compound at pH 7; format: physicochemical

Question: What does the source list for `C[C@H]1[C@@H](O)O[C@@H]2O[C@@]3(C)CC[C@H]4[C@H](C)CC[C@@H]1[C@@]24OO3` [ARTENIMOL]?
Answer: inhibition of growth at 50 µM [1]: 71%; IC50 [2]: 32 µM; inhibition of growth at 10 µM [3]: 63%; Activity [4]: 6%; Activity [5]: 49%; inhibition of growth at 30 µM [6]: 41%; Activity [7]: 49%; inhibition of growth at 30 µM [8]: 32%; Activity [9]: 32%; inhibition of growth at 30 µM [10]: 36%; inhibition of growth at 30 µM [11]: 91%; Activity [12]: 58%; inhibition of growth at 50 µM [13]: 93%; Activity [14]: 27%

Question: For `C[C@H]1[C@@H](OCCOc2cccc(C(=O)/C=C/c3ccc(O)cc3)c2)O[C@@H]2O[C@@]3(C)CC[C@H]4[C@H](C)CC[C@@H]1[C@@]24OO3`, which inhibition of growth at 0.5 µM [15] is on record?
Answer: 21.7%

Question: And the inhibition of growth at 10 µM [16]?
Answer: 37.7%

Question: And the inhibition of growth at 50 µM [1]?
Answer: 88.6%

Question: And the inhibition of growth at 10 µM [17]?
Answer: 15.1%

Question: What about the Activity [18] of the same compound?
Answer: Dose-dependent effect

Question: And the Activity [19]?
Answer: Active

Question: And the IC50 [2]?
Answer: > 50 µM

Question: And the inhibition of growth at 10 µM [3]?
Answer: 88.7%

Question: And the Activity [4]?
Answer: 4%

Question: And the inhibition of growth at 1 µM [20]?
Answer: 22.8%

Question: What about the Activity [5] of the same compound?
Answer: 46%

Question: What about the inhibition of growth at 0.5 µM [21] of the same compound?
Answer: 12.7%

Question: And the inhibition of growth at 1 µM [22]?
Answer: 24.7%

Question: What about the Activity [23] of the same compound?
Answer: Dose-dependent effect

Question: What about the logP [24] of the same compound?
Answer: 6.33

Question: What about the inhibition of growth at 0.5 µM [25] of the same compound?
Answer: 25.2%

Question: What about the inhibition of growth at 1 µM [26] of the same compound?
Answer: 29.6%

Question: And the inhibition of growth at 30 µM [6]?
Answer: 83.5%

Question: And the Activity [7]?
Answer: 49%

Question: What about the inhibition of growth at 30 µM [8] of the same compound?
Answer: 25.2%

Question: And the Activity [27]?
Answer: Dose-dependent effect

Question: What about the inhibition of growth at 10 µM [28] of the same compound?
Answer: 27.2%

Question: What about the inhibition of growth at 0.5 µM [29] of the same compound?
Answer: 15.2%

Question: And the Activity [30]?
Answer: Dose-dependent effect

Question: And the Activity [9]?
Answer: 50%

Question: And the inhibition of growth at 30 µM [10]?
Answer: 37.8 to 77.4%

Question: And the logP [31]?
Answer: -5.96

Question: What about the inhibition of growth at 30 µM [11] of the same compound?
Answer: 93.3%

Question: And the Activity [12]?
Answer: 54%

Question: What about the Activity [32] of the same compound?
Answer: Dose-dependent effect

Question: And the inhibition of growth at 10 µM [33]?
Answer: 29.6%

Question: And the solubility [34]?
Answer: > 100 µg/mL

Question: And the inhibition of growth at 50 µM [13]?
Answer: 94.8%

Question: What does the source list for `C[C@H]1[C@@H](OCCOc2ccc(/C=C/C(=O)c3ccc(O)cc3)cc2)O[C@@H]2O[C@@]3(C)CC[C@H]4[C@H](C)CC[C@@H]1[C@@]24OO3`?
Answer: inhibition of growth at 0.5 µM [15]: 32.2%; inhibition of growth at 10 µM [16]: 60.4%; inhibition of growth at 50 µM [1]: 88.8%; inhibition of growth at 10 µM [17]: 16.8%; Activity [18]: Dose-dependent effect; Activity [19]: Active; IC50 [2]: 24 µM; inhibition of growth at 10 µM [3]: 88.4%; Activity [4]: 4%; inhibition of growth at 1 µM [20]: 25.4%; Activity [5]: 46%; inhibition of growth at 0.5 µM [21]: 6.2%; inhibition of growth at 1 µM [22]: 36.5%; Activity [23]: Dose-dependent effect; logP [24]: 6.33; inhibition of growth at 0.5 µM [25]: 20.2%; inhibition of growth at 1 µM [26]: 23.8%; inhibition of growth at 30 µM [6]: 88.6%; Activity [7]: 49%; inhibition of growth at 30 µM [8]: 55.2%; Activity [27]: Dose-dependent effect; inhibition of growth at 10 µM [28]: 36.6%; inhibition of growth at 0.5 µM [29]: 19.3%; Activity [30]: Dose-dependent effect; Activity [9]: 53%; inhibition of growth at 30 µM [10]: 68.3 to 86.8%; logP [31]: -5.96; inhibition of growth at 30 µM [11]: 90.1%; Activity [12]: 59%; Activity [32]: Dose-dependent effect; inhibition of growth at 10 µM [33]: 41.5%; solubility [34]: > 100 µg/mL; inhibition of growth at 50 µM [13]: 93.6%; Activity [14]: 95%
